Apaf1 inhib – inhibitors of human Apaf-1 apoptosome | O14727 | reconstituted apoptosome caspase-3 activity, DEVD-Rh110 fluorescence | inhibition, % at 20 µM | actives 0.71% (n = 330,000) | AID 489030; active = inhibition of at least 40% at 20 µM;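 note: plate controls were DMSO wells for no effect and DEVD-CHO caspase inhibitor wells for full effect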
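detection = Rh110 fluorescence intensity | test system = biochemical Apaf-1 apoptosome reconstitution | also added = cytochrome c and DEVD-Rh110 substrate | schedule = 30 min plus 50 min, RT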
UBC13 polyUb – blocks human UBC13 polyubiquitin chain formation. inhibition, % at 20 µM. actives 0.47% (n = 330,000). P61088. TR-FRET. AID 485273; in the data active = inhibition above about 45%, passing the limit was not always enough
SENP8 block-1 – inhibitors of human SENP8 protease; Q96LD8; AID 2540; inhibition, % at 10 µM; actives 1.2% (n = 330,000); purified SENP8, Z-RLRGG-aminoluciferin cleavage, luminescence; in the data active = inhibition above about 50%
SENP7 inh – SENP7 protease inhibition; Q9BQF6; recombinant SENP7, Z-RLRGG-aminoluciferin luminescence, 40 min; inhibition, % at 5 µM; actives 1.5% (n = 330,000); AID 434973;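 active = inhibition above about 50% at the single test dose, limit read from the data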;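 note: plate controls were DMSO with enzyme for no effect and no enzyme buffer wells for full effect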
Target sequence (Q9BQF6 706-1050 limits assumed): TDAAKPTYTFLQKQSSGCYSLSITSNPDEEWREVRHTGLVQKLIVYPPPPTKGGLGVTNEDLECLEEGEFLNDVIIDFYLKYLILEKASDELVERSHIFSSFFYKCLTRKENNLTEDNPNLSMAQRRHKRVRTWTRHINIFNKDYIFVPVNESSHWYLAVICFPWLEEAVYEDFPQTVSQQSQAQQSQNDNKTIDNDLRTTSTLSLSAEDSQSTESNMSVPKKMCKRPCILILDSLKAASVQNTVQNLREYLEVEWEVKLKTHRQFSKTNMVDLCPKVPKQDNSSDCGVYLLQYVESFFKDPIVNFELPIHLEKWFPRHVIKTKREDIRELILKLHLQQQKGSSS
SENP8 block-2 – SENP8 (human) protease inhibition; Q96LD8; AID 602440; recombinant SENP8, Nedd8 substrate fluorescence; actives 0.64% (n = 360,000); inhibition, % at 20 µM; in the data active = inhibition mostly above about 40%, no sharp cut-off; inactive = mostly below about 27%
SENP6 inh – inhibitors of human SENP6 protease; Q9GZR1; Recombinant SENP6 catalytic domain, aminoluciferin luminescence; inhibition, % at 10 µM; actives 1.8% (n = 330,000);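 active = inhibition above about 50% at the single tested dose, limit read from the data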;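 note: plate controls were DMSO wells with enzyme for no effect and DMSO wells lacking enzyme for full effect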
SENP8 conf – human SENP8 inhibition, confirmed. shares compounds with SENP7 inh. Recombinant SENP8, Z-RLRGG-aminoluciferin luminescence, 60 min. inhibition, % at 12.5 µM. actives 40% (n = 6,200);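 active = mean inhibition across replicates above about 50%, limit read from the data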
SENP6 conf – human SENP6 inhibition, confirmed | shares compounds with SENP7 inh | recombinant SENP6, Z-RLRGG-aminoluciferin luminescence | inhibition, % at 12.5 µM | actives 58% (n = 6,200)
SENP7 confirm – human SENP7 inhibition, confirmed; shares compounds with SENP7 inh; recombinant SENP7, Z-RLRGG-aminoluciferin luminescence, 40 min; inhibition, % at 12.5 µM; actives 69% (n = 6,200); AID 488917
Casp3 select – selectivity test for SENP inhibitors: human caspase-3 inhibition; AID 488918; inhibition, % at 12.5 µM; actives 60% (n = 6,200); purified caspase-3, Z-DEVD-aminoluciferin luminescence, 60 min; shares compounds with SENP7 inh;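 active = mean inhibition above about 50%, limit read from the data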;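 note: plate controls were enzyme with DMSO for no effect and wells without caspase-3 for full effect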
Target sequence (P42574 28-227 limits assumed): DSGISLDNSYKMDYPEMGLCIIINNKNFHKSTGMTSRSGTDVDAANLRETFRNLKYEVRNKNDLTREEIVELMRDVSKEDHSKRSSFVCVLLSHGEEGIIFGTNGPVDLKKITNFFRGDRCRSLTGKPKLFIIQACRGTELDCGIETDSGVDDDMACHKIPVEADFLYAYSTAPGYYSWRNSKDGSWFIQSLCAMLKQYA
Luc interf – interferes with luciferase luminescence in SENP counter-screen; inhibition, % at 12.5 µM; AID 488919; actives 39% (n = 6,200); shares compounds with SENP7 inh; Pre-incubated SENP8/Z-RLRGG-aminoluciferin, luciferase luminescence interference;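 active = mean inhibition above about 50% when retested at one dose, limit read from the data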;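 note: plate controls were DMSO wells with completed reaction for no effect and substrate without enzyme for full effect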
Numbers without * were called inactive; i = inactive; . = no result given. The list is not random: actives were taken first. Their share in the collection is about 3.1%.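 Rule for the calls, unless noted: active = mean inhibition above about 50% in the one-dose retest (limit read from the data); inactive = the rest.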

SMILES	Apaf1 inhib	UBC13 polyUb	SENP8 block-1	SENP7 inh	SENP8 block-2	SENP6 inh	SENP8 conf	SENP6 conf	SENP7 confirm	Casp3 select	Luc interf
COc1cccc(C2=Nc3cccc4cccc(c34)N2)c1	6	-34	-4	6	15	-12	.	.	.	.	.
Cc1ccc(-c2nc(C)c(C(=O)O)s2)cc1	4	5	93*	98*	-25	95*	99*	100*	103*	92*	98*
Clc1cccc(-c2nc(-c3ccc(-c4nn[nH]n4)cc3)no2)c1	36	13	95*	79*	14	99*	97*	97*	100*	83*	89*
Fc1cccc(Cl)c1/C=C/c1cnc2ccccc2n1	13	2	96*	11	-84	96*	13	84*	66*	58*	74*
COc1cccc(NC(=O)N2CCc3ccccc3C2)c1	12	-5	30	53*	-7	53*	42	42	80*	70*	56*
COc1ccc(NC(=O)c2cccc(OS(=O)(=O)N(C)C)c2)cc1	-3	11	7	24	7	17	.	.	.	.	.
COc1ccc(Cn2c(-c3ccco3)nc3oc4cc(OC)ccc4c(=O)c3c2=O)cc1	22	-13	17	41	-6	50*	-20	-15	-6	0	-6
Cc1ccc(-c2nc3cc(N)ccc3o2)cc1Br	9	8	87*	91*	-307	93*	2	91*	101*	74*	28
O=C(O)c1ccc(N/N=C/c2ccc(-c3ccccc3Cl)o2)cc1	-12	-1	97*	88*	-429	98*	99*	100*	103*	66*	97*
CC(=O)N1C(=O)C2(NCC(C)N2)c2ccccc21 (stereo not drawn)	.	.	.	.	30	.	.	.	.	.	.
COc1cccc(-n2c(N)c(-c3nc4ccccc4[nH]3)sc2=S)c1	5	14	5	-2	-11	3	.	.	.	.	.
O=C1NC(Cc2ccccc2)c2nc3ccccc3c(=O)n2-c2cc3ccccc3cc21 (stereo not drawn)	.	.	.	.	-1	.	.	.	.	.	.
Cc1cc(NC(=O)NC(=O)c2ccccc2NC(=O)C(C)N)ccc1Oc1ncc(Br)cn1 (stereo not drawn)	.	.	.	.	-35	.	.	.	.	.	.
Cc1c(C(=O)N/N=C/c2ccc(O)c(Br)c2)sc(N)c1C#N	.	.	.	.	-346	.	.	.	.	.	.
CCOc1cc2c(C#N)c(N3CCCC3)nc(N)c2c(N)n1	7	-31	3	26	-270	33	.	.	.	.	.
CCOC(=O)c1ccc2nc(NC(=O)c3cccs3)sc2c1	0	2	92*	96*	-446	56*	-23	50	86*	51*	14
COc1ccc(-c2cc(C(=O)O)c3c(C)nn(-c4ccccn4)c3n2)cc1	-2	16	-4	6	.	4	.	.	.	.	.
Nc1nc(N)nc(-c2ccc(Cl)c(Cl)c2)n1	1	14	43	59*	-456	56*	41	38	78*	49	62*
Cc1ccsc1/C=N/Nc1nc2ccccc2[nH]1	.	.	.	.	-259	.	.	.	.	.	.
C(=C\c1nnc(-c2cccs2)o1)/c1ccccc1	10	2	74*	3	-275	81*	15	61*	88*	65*	34
COc1ccc(OC)c(-n2c(N)c(C(=O)NCC3CCCO3)c3nc4ccccc4nc32)c1 (stereo not drawn)	.	.	.	.	-478	.	.	.	.	.	.
COc1cccc(C(O)c2nc(/C=C/c3ccccc3)cs2)c1 (stereo not drawn)	.	.	.	.	0	.	.	.	.	.	.
O=C(c1cc(-c2ccc(Cl)cc2)on1)N1CCCC1	7	3	33	33	20	56*	18	13	32	22	-2
COC(=O)c1cn(-c2nc3ccccc3s2)nn1	.	.	.	.	-8	.	.	.	.	.	.
N=c1oc2ccccc2cc1C(=O)Nc1ccccc1	2	-10	89*	93*	18	86*	-5	56*	78*	47	6
SMILES	Apaf1 inhib	UBC13 polyUb	SENP8 block-1	SENP7 inh	SENP8 block-2	SENP6 inh	SENP8 conf	SENP6 conf	SENP7 confirm	Casp3 select	Luc interf
N/C(=N\OC(=O)c1ccccc1)c1ccccn1	-16	9	92*	98*	4	96*	97*	98*	102*	98*	95*
CC(C)c1ccc(NC(=O)c2cc(-c3cc(F)ccc3OCC3CCCO3)n[nH]2)cc1 (stereo not drawn)	.	.	.	.	-3	.	.	.	.	.	.
Cc1cc(C(=O)Nc2ccc3c(c2)OCCO3)c(C)o1	19	-9	32	51*	14	-40	46	47	84*	81*	67*
COc1cccc(CNC(=O)CCC2CCCN(C(=O)c3ccoc3)C2)c1 (stereo not drawn)	-9	-2	2	-1	6	13	.	.	.	.	.
Cc1ccc2c(Cl)c(C(=O)N/N=C/c3cccn3C)sc2c1	24	-18	29	84*	-5	39	10	8	-5	11	1
COC(=O)Oc1nsnc1N1CCOCC1	0	-1	2	-3	13	6	.	.	.	.	.
COc1cc(/C=C2/SC(=S)N(CCC(=O)N3CCN(C)CC3)C2=O)cc(OC)c1OC	.	.	.	.	24	.	.	.	.	.	.
Cc1ccc(S(=O)(=O)NC(=O)C2(C)CCN2C(=O)c2ccccc2)nc1 (stereo not drawn)	.	.	.	.	12	.	.	.	.	.	.
COc1ccc(NC(=O)CNCc2cccs2)c(OC)c1	.	.	.	.	14	.	.	.	.	.	.
Cc1ccc(N2C(=O)c3ccccc3C2=O)cc1	-1	-10	-3	-11	16	3	.	.	.	.	.
CCCOc1ccc(C(=O)Nc2ccc3c(c2)OCCO3)cc1	-1	-1	73*	76*	9	64*	21	48	93*	74*	8
COc1ccc(-c2ccc(C(=O)Nc3ccc(C(C)C)cc3)c3occc23)c(C)c1	.	.	.	.	1	.	.	.	.	.	.
CCOC(=O)C1=C(CN2CCOCC2)NC(=O)NC1c1cccc([N+](=O)[O-])c1 (stereo not drawn)	-4	-5	-3	-1	12	5	.	.	.	.	.
O=C(/C=C/c1ccccc1)Nc1cccc(C(=O)O)c1	-8	1	97*	100*	2	99*	-25	99*	103*	95*	98*

Source: PubChem BioAssay
